Tests used:
L1210 [1] = assay: Antitumor activity against mouse L1210 cells allografted in ip dosed C3H/DBA2 F1 mouse assessed as optimum dose required to increase in maximum life span administered as qd for 5 days; assay type: functional
Summary of the method: (§1)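 Mice: C3H/DBA2 F1 hybrids, 18.5-22.5 g, inoculated ip with 10⁵ L1210 cells on day 1. Treatment ip daily for 5 days from 24 h later, dose in 0.2 ml water (suspended or dissolved). T/C = ratio of mean life spans, treated vs control; optimum dose gives maximum T/C.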

L1210 [2] = assay: Antitumor activity against mouse L1210 cells allografted in C3H/DBA2 F1 mouse assessed as increase in life span at optimum dose, ip qd administered for 5 days relative to control; assay type: functional; summary of the method: as §1
[3] = Dissociation constant, pKa of the compound; assay type: physicochemical

| pKa [3] | SMILES | Activity (L1210 [1]) [mg/kg/day] | T/C (L1210 [2]) [%] |
| --- | --- | --- | --- |
| – | Nc1cccc(Nc2c3ccccc3nc3ccccc23)c1 | 40 | 146 |
| – | C[n+]1c2ccccc2c(Nc2ccccc2)c2cc(N)ccc21 | 14 | 162 |
| – | CCS(=O)(=O)Nc1ccc(Nc2c3ccccc3[n+](C)c3ccccc23)cc1 | 110 | 166 |
| – | CS(=O)(=O)Nc1ccc(Nc2c3ccccc3nc3cc([N+](=O)[O-])ccc23)cc1 | 250 | 127 |
| – | NS(=O)(=O)c1ccc(Nc2c3ccccc3nc3ccccc23)cc1 | >500 | – |
| – | CS(=O)(=O)Nc1ccc(Nc2c3ccccc3nc3cc(N)ccc23)cc1 | 25 | 178 |
| – | CCCCS(=O)(=O)Nc1ccc(Nc2c3ccccc3[n+](C)c3ccccc23)cc1 | >500 | – |
| – | COc1cc(NS(C)(=O)=O)ccc1Nc1c2ccccc2nc2ccccc12 [AMSACRINE] | 12 | 196 |
| – | CS(=O)(=O)Nc1ccc(Nc2c3ccccc3nc3ccc(Br)cc23)cc1 | 35 | 165 |
| – | CC(=O)Nc1ccc2c(Nc3ccccc3)c3ccccc3[n+](C)c2c1 | 50 | 126 |
| – | CCS(=O)(=O)Nc1ccc(Nc2c3ccccc3[n+](C)c3ccc(Cl)cc23)c(OC)c1 | 60 | 166 |
| – | CC(=O)Nc1ccc2c(c1)c(Nc1ccccc1)c1ccccc1[n+]2C | 22 | 158 |
| – | CCCCS(=O)(=O)Nc1ccc(Nc2c3ccccc3nc3ccccc23)cc1 | >500 | – |
| – | C[n+]1c2ccccc2c(Nc2cccc(N)c2)c2ccccc21 | 120 | 137 |
| – | C[n+]1c2ccccc2c(Nc2ccc(S(N)(=O)=O)cc2)c2ccccc21 | >500 | – |
| – | C[n+]1c2ccccc2c(Nc2ccccc2)c2ccc(N)cc21 | 20 | 148 |
| – | CC(=O)Nc1ccc2c(Nc3ccc(NS(C)(=O)=O)cc3)c3ccccc3[n+](C)c2c1 | 15 | 134 |
| – | CCS(=O)(=O)Nc1ccc(Nc2c3ccccc3nc3ccccc23)cc1 | 150 | 183 |
| – | C[n+]1c2ccccc2c(Nc2ccc(NS(C)(=O)=O)cc2)c2ccc([N+](=O)[O-])cc21 | >500 | – |
| – | COc1cc(NS(C)(=O)=O)ccc1Nc1c2ccccc2[n+](C)c2ccc(Cl)cc12 | 12 | 179 |
| – | COc1cc(NS(C)(=O)=O)ccc1Nc1c2ccccc2nc2ccc(Cl)cc12 | 10 | 172 |
| – | C[n+]1c2ccccc2c(Nc2ccc(NS(C)(=O)=O)cc2)c2cc(Br)ccc21 | 47 | 168 |
| – | C[n+]1c2ccccc2c(Nc2ccc(NS(C)(=O)=O)cc2)c2ccc(N)cc21 | 5 | 167 |

| pKa [3] | SMILES | Activity (L1210 [1]) [mg/kg/day] | T/C (L1210 [2]) [%] |
| --- | --- | --- | --- |
| – | CC(=O)Nc1ccc2nc3ccccc3c(Nc3ccc(NS(C)(=O)=O)cc3)c2c1 | 13 | 214 |
| – | COc1cc(NS(C)(=O)=O)ccc1Nc1c2ccccc2nc2ccc(Br)cc12 | 6 | 219 |
| – | CC(=O)Nc1cccc(Nc2c3ccccc3nc3ccccc23)c1 | 30 | 133 |
| – | CS(=O)(=O)Nc1ccc(Nc2c3ccccc3nc3ccccc23)cc1 | 45 | 207 |
| – | CC(=O)Nc1ccc2c(Nc3ccc(NS(C)(=O)=O)cc3)c3ccccc3nc2c1 | 375 | 147 |
| – | CC(=O)Nc1ccc2c(c1)c(Nc1ccc(NS(C)(=O)=O)cc1)c1ccccc1[n+]2C | 6 | 181 |
| – | C[n+]1c2ccccc2c(Nc2ccc(N)cc2)c2ccccc21 | 75 | 163 |
| – | C[n+]1c2ccccc2c(Nc2ccc(NS(C)(=O)=O)cc2)c2cc(N)ccc21 | 1.25 | 180 |
| – | COc1cc(NS(C)(=O)=O)ccc1Nc1c2ccccc2[n+](C)c2ccc(Br)cc12 | 12 | 158 |
| 12.5 | Cn1ccc(=N)cc1 | – | – |
| – | C[n+]1c2ccccc2c(Nc2ccccc2)c2ccccc21 | >500 | – |
| – | CCCS(=O)(=O)Nc1ccc(Nc2c3ccccc3nc3ccccc23)cc1 | 225 | 134 |
| – | C[n+]1c2ccccc2c(Nc2ccccc2)c2ccc([N+](=O)[O-])cc21 | >500 | – |
| – | NC(=O)c1ccc(Nc2c3ccccc3nc3ccccc23)cc1 | >500 | – |
| 12.4 | Cn1ccc(=N)c2ccccc21 | – | – |
| – | COc1cc(NS(C)(=O)=O)ccc1Nc1c2ccccc2[n+](C)c2ccccc12 | 12 | 172 |
| – | CCCS(=O)(=O)Nc1ccc(Nc2c3ccccc3[n+](C)c3ccccc23)cc1 | >500 | – |
| – | C[n+]1c2ccccc2c(Nc2ccc(NS(C)(=O)=O)cc2)c2ccccc21 | 95 | 184 |
| – | CC(=O)Nc1cccc(Nc2c3ccccc3[n+](C)c3ccccc23)c1 | 67 | 132 |
| – | c1ccc(Nc2c3ccccc3nc3ccccc23)cc1 | >500 | – |
| – | Nc1ccc(Nc2c3ccccc3nc3ccccc23)cc1 | 33 | 172 |
| – | CS(=O)(=O)Nc1ccc(Nc2c3ccccc3nc3ccc(N)cc23)cc1 | 2.5 | 181 |
| – | C[n+]1c2ccccc2c(Nc2ccc(C(N)=O)cc2)c2ccccc21 | >500 | – |

— ChEMBL document CHEMBL3272175, “Potential antitumor agents. 17. 9-Anilino-10-methylacridinium salts” (J Med Chem, 1976)
